# Screening results as filed in PubChem.
# An excerpt weighted towards active compounds, which were near 2.1% of everything screened.
# Efflux pump mplx = inhibitors of Candida antifungal efflux pumps expressed in yeast. inhibition, % at 10 µM. actives 0.44% (n = 330,000). S. cerevisiae Candida pump triplex, Nile Red efflux;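 active means plate passing quality check with inhibition over a set limit, or well fluorescence over plate mean plus 4 SD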;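 further: Nile Red retained in pooled yeast measured as flow cytometry median fluorescence; 0% = buffer negative control and 100% = Enniatin B positive control; higher means more Nile Red kept so more efflux inhibition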
# ARNT TACC3 PPI = ARNT/TACC3 interaction disruption | Q9Y6A5 | inhibition, % at 9.99 µM | AlphaScreen His-ARNT PAS-B/GST-TACC3 binding, luminescence; TACC3 fragment carries E629A point mutation | AID 623870 | actives 0.66% (n = 390,000);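 active means mean inhibition of replicates at least 50% and at least half of replicates each reaching 50%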;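 further: 0% = complete ARNT plus TACC3 wells and 100% = ARNT alone without TACC3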
# UCH37 inh = inhibitors of human deubiquitinating enzyme UCH37; Q9Y5K5; actives 0.33% (n = 330,000); purified proteasome/UCH37, Ub-AMC cleavage fluorescence; inhibition, % (test concentration not listed);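 active means mean inhibition over replicate wells above about 20%, limit read from the data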;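 further: 0% = compound-free wells with enzyme and 100% = wells lacking proteasome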
# Target sequence (Q9Y5K5 whole entry, looked up): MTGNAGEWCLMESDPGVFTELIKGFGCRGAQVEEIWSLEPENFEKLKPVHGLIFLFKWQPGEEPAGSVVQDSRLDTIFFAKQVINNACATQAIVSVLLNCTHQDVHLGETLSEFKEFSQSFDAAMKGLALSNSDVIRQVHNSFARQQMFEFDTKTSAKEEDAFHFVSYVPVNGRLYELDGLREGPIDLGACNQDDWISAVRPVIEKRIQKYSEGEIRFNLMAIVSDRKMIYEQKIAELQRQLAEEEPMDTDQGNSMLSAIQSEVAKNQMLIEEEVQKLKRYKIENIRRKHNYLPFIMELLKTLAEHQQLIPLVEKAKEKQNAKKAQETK
#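 Material: Human UCH37 enzyme supplied as purified proteasome complex | Schedule: 30 min preincubation with enzyme, 25 min cleavage at room temperature | Detection: AMC fluorescence 355/460 nm | Measure: % inhibition of Ub-AMC cleavage fluorescence | Controls: Wells without proteasome as full block, compound-free enzyme plus substrate as uninhibited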
# SUMO Mot1 rescue = inhibitors of SUMOylation pathway: yeast Mot1-301 growth rescue; S. cerevisiae Mot1-301 growth rescue, ATP luminescence, 38.5C; percent above DMSO median, 100 means doubled; growth rescue, % at 18.8 µM; actives 1% (n = 320,000);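 active means every valid replicate shows activation above 250% relative to neutral control wells; inactive means the rest, any valid replicate at or below 250%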;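 further: OY570 slx delta 5 strain wells were the positive control but not used for scaling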
# cardiac RTF act = cardiac RTF calcium sensitization; P19429+P45379; IANBD-labeled TnC RTF fluorescence at EC20 calcium; 0% EC20 calcium, 100% full calcium; activation, % at 7.2 µM; actives 0.24% (n = 340,000);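 active means activation above the mean over all tested compounds plus 3 SD, cut at about 30% in these data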;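 further: rise in fluorescence read as greater calcium sensitivity of cardiac thin filaments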
# Cardiac RTF inh = cardiac RTF calcium desensitization; P19429+P45379; actives 0.12% (n = 340,000); inhibition, % at 7.15 µM; AID 493244; IANBD-labeled cardiac RTF, Ca2+ fluorescence;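 active means inhibition above the mean inhibition of all tested compounds plus 3 SD, cut at about 17% in these data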;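 further: assay run at fixed EC70 calcium of 1.6 mM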
# An asterisk follows results filed as active; i = inactive; . = not tested or not shown; + = active, no number.
SMILES,Efflux pump mplx,ARNT TACC3 PPI,UCH37 inh,SUMO Mot1 rescue,cardiac RTF act,Cardiac RTF inh
O=C(NCCCl)C1Cc2c(ccc3ccccc23)O1 (stereo not drawn),0,-27,-7,+,-3,-4
CC(CC(=O)Nc1ccc(Cl)cc1C(F)(F)F)=NNC(=O)c1ccccn1,.,.,-1,.,.,.
Cc1ccc(C)c(OCC(=O)NNC(=O)CSC(=S)N2CCCC2)c1,0,-1,5,332*,0,-7
CCN1CC=C2C(C#N)=C(N)C(C#N)(C#N)[C@H](c3cccc(OC)c3OC)[C@H]2C1,0,-2,-58,47,36*,-51
Oc1ccc2ccccc2c1C=Nc1nccs1,.,.,3,.,.,.
Cc1ccc(C)n1-c1sc2c(c1C(=O)O)CCCC2,0,3,4,-4,-6,-14
Cc1cccc(N(CC(=O)NN=Cc2cc([N+](=O)[O-])ccc2Cl)S(C)(=O)=O)c1C,.,.,2,.,.,.
Cc1ccc2c(c1)CCCN2CC(=O)N(C)c1c(N)n(Cc2ccccc2)c(=O)[nH]c1=O,0,4,.,0,38*,-55
Cc1ccc(C)c(N2CCN(C(=O)c3cc4ccccn4n3)CC2)c1,0,-8,7,18,103*,-197
COCc1cc(=O)[nH]c(Nc2nc3ccccc3o2)n1,0,60*,3,-9,-7,-18
Cc1cc(C=C2C(=O)c3ccccc3C2=O)c(C)n1-c1ccccc1,0,2,-17,-6,45*,-15
Cc1cc(C)cc(N=Cc2[nH]c3ccc(Br)c(Cl)c3c2O)c1,0,2,11,-14,64*,-88
CCOc1ccc(C(=O)N/N=C/c2cccc3cccnc23)cc1,0,65*,.,-5,-1,-7
Cc1ccc2cc(C(c3nnnn3C3CCCC3)N(Cc3ccccc3)Cc3ccco3)c(=O)[nH]c2c1 (stereo not drawn),0,3,-6,23,1,0
COc1cccc(C=NNC(=O)c2ccc(N(C)S(=O)(=O)c3ccccc3)cc2)c1OC,.,.,3,.,.,.
Cc1nc(CC(=NNc2ccccc2)c2ccc(O)cc2O)cs1,.,.,8,.,.,.
CN1CCc2c(sc(N=Cc3cccs3)c2C(N)=O)C1,.,.,-28,.,.,.
CCCCc1cc(=O)oc2cc(OCC(=O)NCc3ccccn3)ccc12,0,8,-8,322*,-2,-10
Cc1c(NC(=O)c2cccs2)cccc1-c1nc2ccccc2s1,0,-1,3,387*,3,-27
COc1cccc2c1C(=O)c1c(O)c3c(c(O)c1C2=O)C[C@@](O)(C(=O)CO)C[C@@H]3O[C@H]1C[C@H](N)[C@@H](O)[C@H](C)O1,0,22,2,-33,120*,-152
CCOc1cc([N+](=O)[O-])cc(/C=N/NC(=O)c2c(-c3ccccc3)noc2C)c1O,0,57*,.,-18,2,-1
O=C1Nc2ccccc2C1=NN=Cc1ccc(O)c(O)c1,.,.,13,.,.,.
O=[N+]([O-])c1cccc(NN=Cc2cccc3ccccc23)c1,.,.,10,.,.,.
O=C(COc1ccccc1-c1ccccc1)c1ccccc1,1,.,5,-1,12,2
Nc1nnc(SCC(=O)N2CCN(c3cccc(Cl)c3)CC2)n1-c1ccccc1,0,0,-1,22,1,1
SMILES,Efflux pump mplx,ARNT TACC3 PPI,UCH37 inh,SUMO Mot1 rescue,cardiac RTF act,Cardiac RTF inh
COc1ccc(NC(=O)CN(C)C(=O)c2cc3c(s2)CCCCC3)cc1,0,14,4,19,-4,-6
CCN(CC)C1CC(=O)N(c2cccc(C)c2)C1=O (stereo not drawn),0,.,.,285*,.,.
C(/C=C/c1ccco1)=Nn1cnnc1,.,.,15,.,.,.
CC(=NO)c1ccc(Cl)cc1Cl,.,.,6,.,.,.
c1ccc(CCc2nc(-c3ccccn3)no2)cc1,0,4,5,4,0,-5
Cc1ccc(C(=O)OCc2nc3ccsc3c(=O)[nH]2)o1,0,-2,1,15,1,-1
O=C(Cc1ccccc1)NC1CCN(Cc2ccccc2)CC1,0,-7,4,164,7,2
CCOC(=O)C(=NC1CCS(=O)(=O)C1)NNc1ccc(Br)cc1 (stereo not drawn),0,4,7,372*,9,-6
